Compounds with a hit are over-represented: about 3.7% of the library has one in this group of screens.
SR-BI DiI-HDL act – SR-BI HDL lipid transfer activation; 0.096% of 320,000 active; activation, % at 12.5 µM; AID 504775; CHO ldlA[mSR-BI] cells, DiI-HDL uptake fluorescence, 3 h; 100 = double the neutral-control signal;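 active = mean replicate activation of at least 60% and every replicate at or above 60%; inconclusive = mean or all-replicate condition met, but not both; inactive = mean below 60% and not all replicates reaching 60%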;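 note: 0% = median plate neutral-control signal and 100% = twice that signal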
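Assay system: LDL receptor-deficient CHO ldlA cells overexpressing murine SR-BI / Medium: BSA-supplemented, HEPES-buffered Ham's F12, pH 7.4 / Probe or stimulus: DiI-labelled HDL at 10 µg/mL final / Timing: compound with DiI-HDL co-incubation, 3 h at 37 °C / Technique: bottom-read cell fluorescence after medium removal, ex 550/em 595 nm / Measure: HDL uptake via cellular fluorescence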
SR-BI HDL uptake – mouse SR-BI HDL lipid transfer inhibition; inhibition, % at 12.5 µM; Q61009; ldlA[mSR-BI] CHO cells, DiI-HDL uptake fluorescence, 3 h; 0.96% of 320,000 active;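 active = mean replicate inhibition of at least 70% and a set share of replicates each scoring 70 or more; inconclusive = meets just one of the two criteria; inactive = fails both criteria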;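 note: 0% = median of neutral control wells and 100% = median of positive control wells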
AHR act – human AHR activation. P35869. AHR-responsive luciferase reporter cells, luminescence. activation, % at 5 µM. 2.5% of 320,000 active; in the data active = activation above about 47%;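 note: 0% = vehicle wells and 100% = reference agonist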
FXN GAA850 act – frataxin GAA850 promoter activation | AID 540364 | HEK293 lucGAA850 FXN promoter luciferase reporter, 24 h; percent of 10 µM SAHA response | 0.56% of 360,000 active | activation, % at 6 µM;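 active = activation above the average of all compounds screened plus 3 SD, cutoff fixed separately per campaign, cut at about 7.5% in these data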;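 note: 0% = DMSO wells and 100% = 10 µM SAHA wells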
JMJD2C inh – inhibitors of human GASC-1 (JMJD2C) demethylase | inhibition, % at 2.35 µM | GST-JMJD2C(1-420) H3K9me3 demethylation, DELFIA europium | Q9H3R0 | 0.069% of 330,000 active;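 active = more than half of a compound's replicate wells show inhibition beyond 50%, single wells judged on their own value; inconclusive = some, but no more than half, of replicates pass 50% inhibition; inactive = no replicate passes 50% inhibition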;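 note: signal counts dimethyl H3K9 product captured on neutravidin plate; 0% = median of DMSO wells and 100% = 0.3 times that DMSO median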
Target sequence (Q9H3R0 1-420 limits assumed): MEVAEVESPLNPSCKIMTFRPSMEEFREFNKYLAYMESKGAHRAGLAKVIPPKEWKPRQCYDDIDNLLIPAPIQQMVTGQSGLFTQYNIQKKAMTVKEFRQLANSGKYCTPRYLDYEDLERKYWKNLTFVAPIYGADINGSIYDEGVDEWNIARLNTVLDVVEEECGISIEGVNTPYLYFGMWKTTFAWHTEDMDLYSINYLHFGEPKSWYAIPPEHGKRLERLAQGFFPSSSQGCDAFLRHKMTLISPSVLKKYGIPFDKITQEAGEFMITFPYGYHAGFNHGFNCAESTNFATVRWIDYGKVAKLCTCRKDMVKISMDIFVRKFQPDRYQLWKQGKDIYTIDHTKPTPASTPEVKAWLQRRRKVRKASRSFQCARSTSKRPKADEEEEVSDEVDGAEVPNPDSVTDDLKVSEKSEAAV
The depositor's hits bear a star; ? = inconclusive; nt = not tested or not shown.

SMILES | SR-BI DiI-HDL act | SR-BI HDL uptake | AHR act | FXN GAA850 act | JMJD2C inh
O=C1C=C(c2ccc3c(c2)OCCO3)C[C@@H](c2ccc(F)cc2)C1 | 5 | -5 | 1 | 3 | -3
CCOC(=O)c1[nH]c2ccccc2c1NC(=S)Nc1cc(C)ccc1C | 11 | -11 | 60* | 2 | 3
COc1ccccc1NC(=O)c1ccc(NC(=O)CN2CCCCC2)cc1 | -14 | 14 | 1 | 1 | 3
CCOc1ccc(NC(=O)CS(=O)CC(=O)Nc2cccnc2)cc1 (stereo not drawn) | nt | nt | 0 | 1 | -28
COc1cc(/C=C2/C(=N)N3C=CSC3=NC2=O)ccc1OCCCOc1ccccc1C | -62 | 62 | 13 | 1 | -2
Cc1ccc(C(=O)c2c3ccc(C(F)(F)F)cc3nn2CCC(N)=O)cc1 | -12 | 12 | 65* | 5 | -2
CCOC(=O)COc1c(Br)cc(/C=C2\SC(=O)N(CC(=O)N3CCCC3)C2=O)cc1OC | -72 | 72* | 0 | 1 | -3
O=C(N[C@@H](Cc1ccc(O)cc1)C(=O)O)c1ccc(C(F)(F)F)cc1 | 19 | -19 | 0 | 0 | 6
COc1cc(N/N=C(\C)c2ccc(N)cc2)nc(-c2ccccc2)n1 | -79 | 79* | 46 | 6 | 2
COc1ccc(NC(=O)c2c(N)no[n+]2[O-])c(OC)c1 | -13 | 13 | 61* | 0 | 5
CCOc1ccccc1NC(=O)NC1(C(=O)NCc2cccnc2)CCCCC1 | nt | nt | 2 | 0 | -8
Cc1ccc2nc(SCC(=O)N3CCC(C)CC3)nc(=O)n2c1 | 18 | -18 | 3 | 2 | 4
CCC(=O)Nc1cc(-c2nn3c(C)nnc3s2)ccc1C | 17 | -17 | 23 | -1 | 3
Cc1nnc(N/N=C/c2ccccc2O)n1N | 1 | -1 | 48* | 0 | -45
O=C1CN(c2nc(-c3ccccc3)c3ccccc3n2)c2ccccc2N1 | -11 | 11 | 61* | 0 | -1
CCC(C)[C@@H](N)C(=O)N/N=C/c1cccc2nccnc12 (stereo partly drawn) | nt | nt | 70* | nt | 4
COc1ccc(C(=O)c2c3ccc(C(F)(F)F)cc3[n+]([O-])n2CCCC(N)=O)cc1 | 0 | 0 | 19 | -1 | 2
Cc1ccc2nc(SCC(=O)c3c(C)[nH]c4ccccc34)[nH]c2c1 | 2 | -2 | 53* | 1 | -12
Cn1c2ccccc2c2cc(C(=O)NNS(=O)(=O)c3ccc(F)cc3)sc21 | -40 | 40 | 77* | 1 | -6
Oc1ccc(Br)cc1-c1cc(-c2ccccc2F)[nH]n1 | -52 | 52 | 56* | 7 | 20
CC(=O)[C@H]1[C@H](c2cccc(Cl)c2)C(C#N)(C#N)[C@@H]2c3ccccc3C=CN21 | nt | nt | 101* | nt | 4
C=CCn1c(O)c(N=Nc2ccccc2)c2ccccc21 | 19 | -19 | 38 | 0 | 5
COC(=O)c1cc(NC(=O)c2cc(-c3ccc(Cl)cc3)oc2C(F)(F)F)ccc1N1CCOCC1 | -68 | 68 | 0 | -2 | 3
O=C(Nc1cccc(Cl)c1)c1nc[nH]c1C(=O)NCCCCNC(=O)c1[nH]cnc1C(=O)Nc1cccc(Cl)c1 | 18 | -18 | 2 | 1 | nt
Nc1ccccc1SC1CC(=O)N(c2ccc3c(c2)OCO3)C1=O (stereo not drawn) | 2 | -2 | 72* | 0 | -5
SMILES | SR-BI DiI-HDL act | SR-BI HDL uptake | AHR act | FXN GAA850 act | JMJD2C inh
COc1ccccc1C1C=C(c2ccc(C)cc2)Nc2nnnn21 (stereo not drawn) | -17 | 17 | 54* | 2 | 13
CCOc1ccccc1CNC(=O)CCn1ccc2cc(S(=O)(=O)N3CCCCC3)ccc21 | -15 | 15 | 2 | 5 | -9
Cc1cc(NC(=O)c2cccc(S(=O)(=O)N3CCCCCC3)c2)n(-c2ccccn2)n1 | -82 | 82* | 5 | 0 | -11
O=C(COc1ccc(/C=N/NS(=O)(=O)c2ccccc2)cc1)Nc1cccc(Cl)c1 | -75 | 75* | 2 | -1 | -5
Cc1cc2nc(-c3ccc(SCC(=O)N4CCOCC4)nc3)[nH]c2cc1C | -11 | 11 | 60* | -4 | 0
O=[N+]([O-])c1ccc(Oc2cccc3cccnc23)c([N+](=O)[O-])c1 | -18 | 18 | 53* | 2 | -3
Cc1ccc(C)c(NC(=O)CCC(=O)NNC(=O)COc2cc(C)ccc2C)c1 | -19 | 19 | 11 | 0 | 0
CCOc1cc(N2CCOCC2)c(OCC)cc1NC(=O)c1ccc(-n2ccnc2)c([N+](=O)[O-])c1 | nt | nt | 3 | 0 | 6
C=CCn1cccc(C(=O)Nc2cc(OC)ccc2OC)c1=O | -10 | 10 | 60* | 3 | 30
O=C(Nc1nc2ccc(Cl)cc2s1)c1ccc(N2CCCCC2)c([N+](=O)[O-])c1 | -79 | 79* | -1 | 2 | 3
O=C(c1ccc(-c2cccc([N+](=O)[O-])c2)o1)N1CCN(c2ccc([N+](=O)[O-])cc2)CC1 | -71 | 71* | nt | 2 | nt
COC(=O)c1cc(S(=O)(=O)N2CCCCCC2)cn1C | -6 | 6 | 2 | 1 | -10
CCOC(=O)N1CCN(S(=O)(=O)c2ccc(C(=O)NNc3nc4c(C)cccc4s3)cc2)CC1 | -102 | 102* | 20 | -4 | 44
CCn1c2ccccc2c2cc(NC(=O)c3ccc(=O)oc3)ccc21 | nt | nt | 58* | 2 | 4
O=C(CCl)NN1C(=O)NC(c2ccccc2)(c2ccccc2)C1=O | 21 | -21 | 1 | 1 | 7
COC(=O)Nc1ccc2ccc3c(NC(=O)OC)ccc4ccc1c2c43 | -68 | 68 | nt | -1 | nt
CC(C)CNC(=O)C1CCN(S(=O)(=O)c2ccc3c(c2)OCCO3)CC1 | 16 | -16 | 0 | 0 | 2
O=C(Nc1nnc(CCS(=O)(=O)c2ccc3ccccc3c2)s1)c1ccc([N+](=O)[O-])cc1 | 15 | -15 | 3 | 1 | 1
COC(=O)c1ccc(N=Nc2c(C)[nH]n(-c3ccccc3)c2=O)cc1 | 12 | -12 | 78* | 1 | 0
Cc1n[nH]c(=S)n1/N=C/c1ccc(-c2ccccc2[N+](=O)[O-])o1 | -13 | 13 | 60* | 3 | 4
COc1ccc(NC(=O)c2c(NC(=O)CNCc3ccco3)sc3c2CCC3)c(OC)c1 | -13 | 13 | 6 | 0 | 4
O=C(O)c1ccc(NCc2nc3ccccc3n2Cc2ccccc2)cc1 | nt | nt | 2 | 2 | 0
CCn1cc(C(=O)Nc2ccc(C)cc2[N+](=O)[O-])c(C)n1 | 12 | -12 | -4 | 3 | -1
O=C(Nc1nccs1)c1ccc(-c2ccccc2Cl)o1 | -30 | 30 | 54* | 5 | -2
c1ccn2c(SCc3cn4ccsc4n3)nnc2c1 | 3 | -3 | 6 | 0 | 51*
O=C(/C=C/c1ccc(O)cc1)c1ccc(O)cc1O | -28 | 28 | 66* | 1 | 2
Cc1c(NC(=S)NC(=O)c2sc3ccccc3c2Cl)cccc1C(=O)O | -8 | 8 | 5 | 3 | 5
C/C(=N\NC(=O)c1ccc(CN2CCOCC2)cc1)c1cccc([N+](=O)[O-])c1 | -37 | 37 | 4 | 3 | -2
